Laboratory results: ChEMBL document CHEMBL3992553, “New nitrofurans amenable by isocyanide multicomponent chemistry are active against multidrug-resistant and poly-resistant Mycobacterium tuberculosis” (Bioorg Med Chem, 2017)
Values after ≈ are worked out from the molar mass of the structure shown.

Tests used:
Acinetobacter baumannii = experiment: Antibacterial activity against Acinetobacter baumannii DSM 30007 after 18 hrs; format: functional; conditions: DSM 30007, 18 h
Procedure, shortened: (§1)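 Broth microdilution MIC. Gram-negatives grown overnight at 37 °C in Müller-Hinton broth + 1% glucose, pH 7.2; Gram-positives in trypticase soy broth with yeast extract, pH 7.2. Inoculum 5×10^5 cfu/mL final. Serial dilutions from 100 µM down to 0.2 µM, DMSO ≤1%. 18 h at 37 °C, moist; OD600. MIC = lowest concentration completely suppressing growth.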

[1] = (§2) Cytotoxicity against mouse L929 cells assessed as reduction in cell viability after 5 days by WST1 assay; format: cell-based; conditions: mouse, L929 cells
Procedure, shortened: (§3)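 KB-3-1 or L929 cells, 1500 per well, in DMEM + 5% FBS. Exposed to serially diluted compound for 5 days. WST-1 added, plates incubated at 37 °C (20 min for KB-3-1), absorbance read at 450 nm (reference 600 nm). Viability given as % of controls.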

L929 = experiment: as §2; format: cell-based; conditions: Mus musculus, L929, 120 h; procedure, shortened: as §3
Enterococcus faecium = experiment: Antibacterial activity against Enterococcus faecium DSM 20477 after 18 hrs; format: functional; conditions: DSM 20477, 18 h; procedure, shortened: as §1
KB 3-1 = experiment: (§4) Cytotoxicity against human KB-3-1 cells assessed as reduction in cell viability after 5 days by WST1 assay; format: cell-based; conditions: Homo sapiens, KB 3-1, 120 h; procedure, shortened: as §3
[2] = as §4; format: cell-based; conditions: human, KB-3-1 cells; procedure, shortened: as §3
Staphylococcus aureus [3] = experiment: Antibacterial activity against methicillin-resistant Staphylococcus aureus RKI 11-02670 after 18 hrs; format: functional; conditions: RKI 11-02670, 18 h; procedure, shortened: as §1
Escherichia coli [4] = experiment: Growth inhibition of Escherichia coli DSM 1116 at 100 uM after 18 hrs relative to control; format: functional; conditions: DSM 1116, 18 h, read-out: GI
Procedure, shortened: (§5)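 Gram-negative culture grown overnight at 37 °C in Müller-Hinton broth + 1% glucose, pH 7.2, then tested at 5×10^5 cfu/mL final. Compound at 100 µM from DMSO stock, DMSO ≤1%. Incubated 18 h at 37 °C under moist conditions. OD600 read; value reported as % growth inhibition.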

Staphylococcus aureus [5] = experiment: Antibacterial activity against methicillin-resistant Staphylococcus aureus DSM 11822 after 18 hrs; format: functional; conditions: DSM 11822, 18 h; procedure, shortened: as §1
Pseudomonas aeruginosa [6] = experiment: Growth inhibition of Pseudomonas aeruginosa PA7 DSM 24068 at 100 uM after 18 hrs relative to control; format: functional; conditions: PA7 DSM 24068, 18 h, read-out: GI; procedure, shortened: as §5
MCF7 = experiment: (§6) Cytotoxicity against human MCF7 cells assessed as reduction in cell viability after 5 days by WST1 assay; format: cell-based; conditions: Homo sapiens, MCF7, 120 h
Procedure, shortened: (§7)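 MCF-7 cells, 3000 per well, in RPMI + 5% FBS, 0.5% NEAA, 0.5% GlutaMAX and insulin 5 µg/mL. Exposed to serially diluted compound for 5 days. WST-1 incubation 2 h at 37 °C, absorbance read at 450 nm (reference 600 nm). Viability given as % of controls.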

[7] = as §6; format: cell-based; conditions: human, MCF7 cells; procedure, shortened: as §7
Klebsiella pneumoniae = experiment: Antibacterial activity against Klebsiella pneumoniae DSM 11678 after 18 hrs; format: functional; conditions: DSM 11678, 18 h; procedure, shortened: as §1
[8] = test system: Mycobacterium tuberculosis; experiment: Antimycobacterial activity against Mycobacterium tuberculosis H37Rv after 7 days by REMA; format: functional; conditions: 168 h
Procedure, shortened: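 REMA. 3-week H37Rv culture (2nd generation on Löwenstein–Jensen) vortexed with glass beads, set to 1.0 McFarland in 7H9, diluted 20-fold in 7H9 + OADC. 2-fold dilutions, final 1.6–400 µg/mL, 200 µL wells. 7 days at 35 °C, then resazurin 18 h. Fluorescence ex 520/em 590. MIC where signal plateaued or matched the 1% population control (t test).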

[9] = Cytotoxicity against human FS4-LTM cells assessed as reduction in cell viability after 24 hrs by WST1 assay; format: cell-based; conditions: for IC50: Homo sapiens, FS4-LTM, 24 h; for IC90 at 24 h: human, FS4-LTM cells
Procedure, shortened: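 FS4-LTM conditionally immortalized human fibroblasts, kept without doxycycline for primary-like behaviour, in DMEM + 5% FBS. Exposed to serially diluted compound for 24 h. WST-1 added, plates incubated at 37 °C, absorbance read at 450 nm (reference 600 nm). Viability given as % of controls set to 100%.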

Escherichia coli [10] = experiment: Antibacterial activity against Escherichia coli DSM 1116 after 18 hrs; format: functional; conditions: DSM 1116, 18 h; procedure, shortened: as §1
Pseudomonas aeruginosa [11] = experiment: Antibacterial activity against Pseudomonas aeruginosa PA7 DSM 24068 after 18 hrs; format: functional; conditions: PA7 DSM 24068, 18 h; procedure, shortened: as §1

Compound | MIC (Acinetobacter baumannii) | MIC (Enterococcus faecium) | EC50 (Staphylococcus aureus [3]) | MIC (Staphylococcus aureus [3]) | inhibition of growth at 100 µM (Escherichia coli [4]) | MIC (Staphylococcus aureus [5]) | inhibition of growth at 100 µM (Pseudomonas aeruginosa [6]) | MIC (Klebsiella pneumoniae) | MIC [8] | other results
CC1(C(=O)NC2CCCCC2)CSCC(=O)N1/N=C/c1ccc([N+](=O)[O-])o1 (stereo not given) | > 100 µM | > 100 µM | 55 µM | 100 µM | 84% | 100 µM (≈ 39.4 µg/mL) | 91% | > 100 µM | 32 µM (≈ 12.6 µg/mL) | IC90 at 120 h [1]: > 100 µM; IC50 (L929): 50 µM; IC50 (KB 3-1): 16 µM; IC90 at 120 h [2]: 100 µM; IC50 (MCF7): 8.7 µM; IC90 at 120 h [7]: > 100 µM; IC50 [9]: 8.7 to 100 µM; IC90 at 24 h [9]: ≥ 100 µM
CC1(C(=O)NC2CCCCC2)CCCC(=O)N1/N=C/c1ccc([N+](=O)[O-])o1 (stereo not given) | > 100 µM | > 100 µM | 70 µM | 100 µM | 81% | 100 µM (≈ 37.6 µg/mL) | 88% | > 100 µM | 33 µM (≈ 12.4 µg/mL) | IC90 at 120 h [1]: > 100 µM; IC50 (L929): 50 to 50.2 µM; IC50 (KB 3-1): 61 µM; IC90 at 120 h [2]: 100 µM; IC50 (MCF7): 19 µM; IC90 at 120 h [7]: 100 µM; IC50 [9]: 19.3 to 100 µM; IC90 at 24 h [9]: ≥ 100 µM
CC(C)(C)NC(=O)C1(C)CCC(=O)N1/N=C/c1ccc([N+](=O)[O-])o1 (stereo not given) | – | > 100 µM | 91 µM | > 100 µM | 86% | > 100 µM | 92% | – | > 100 µM | –
CC1(C(=O)NCc2ccccc2)CCCC(=O)N1/N=C/c1ccc([N+](=O)[O-])o1 (stereo not given) | – | > 100 µM | 75 µM | 100 µM | 87% | 100 µM (≈ 38.4 µg/mL) | 85% | – | 65 µM (≈ 25 µg/mL) | –
CC1(C(=O)NCc2ccc(Cl)cc2)CCC(=O)N1/N=C/c1ccc([N+](=O)[O-])o1 (stereo not given) | – | > 100 µM | > 100 µM | > 100 µM | 82% | > 100 µM | 89% | – | > 100 µM | –
CC(C)(C)NC(=O)C1(C)CCCC(=O)N1/N=C/c1ccc([N+](=O)[O-])o1 (stereo not given) | – | > 100 µM | 76 µM | 100 µM | 83% | 100 µM (≈ 35 µg/mL) | 85% | – | 71 µM (≈ 24.9 µg/mL) | –
CC1(C(=O)NCc2ccccc2)CCC(=O)N1/N=C/c1ccc([N+](=O)[O-])o1 (stereo not given) | – | > 100 µM | 67 µM | 95 µM | 85% | 95 µM (≈ 35.2 µg/mL) | 90% | – | > 100 µM | –
CC1(C(=O)NCc2ccccc2)CSCC(=O)N1/N=C/c1ccc([N+](=O)[O-])o1 (stereo not given) | > 100 µM | > 100 µM | 64 µM | > 100 µM | – | > 100 µM | – | > 100 µM | > 100 µM | EC50 (Acinetobacter baumannii): > 100 µM; EC50 (Escherichia coli [10]): > 100 µM; MIC (Escherichia coli [10]): > 100 µM; EC50 (Enterococcus faecium): > 100 µM; EC50 (Pseudomonas aeruginosa [11]): > 100 µM; MIC (Pseudomonas aeruginosa [11]): > 100 µM; EC50 (Klebsiella pneumoniae): > 100 µM
CC(C)(C)NC(=O)C1(C)COCC(=O)N1/N=C/c1ccc([N+](=O)[O-])o1 (stereo not given) | > 100 µM | > 100 µM | 50 µM | > 100 µM | – | > 100 µM | – | > 100 µM | > 100 µM | EC50 (Acinetobacter baumannii): > 100 µM; EC50 (Escherichia coli [10]): > 100 µM; MIC (Escherichia coli [10]): > 100 µM; EC50 (Enterococcus faecium): > 100 µM; EC50 (Pseudomonas aeruginosa [11]): > 100 µM; MIC (Pseudomonas aeruginosa [11]): > 100 µM; EC50 (Klebsiella pneumoniae): > 100 µM
CC1(C(=O)NCc2ccc(Cl)cc2)CCCC(=O)N1/N=C/c1ccc([N+](=O)[O-])o1 (stereo not given) | – | > 100 µM | 75 µM | 100 µM | 84% | 100 µM (≈ 41.9 µg/mL) | 98% | – | > 100 µM | –
CC1(C(=O)NC2CCCCC2)COCC(=O)N1/N=C/c1ccc([N+](=O)[O-])o1 (stereo not given) | – | > 100 µM | 75 µM | 100 µM | 84% | 100 µM (≈ 37.8 µg/mL) | 90% | – | 66 µM (≈ 25 µg/mL) | –
CC1(C(=O)NCc2ccccc2)COCC(=O)N1/N=C/c1ccc([N+](=O)[O-])o1 (stereo not given) | – | > 100 µM | 77 µM | 100 µM | 83% | 100 µM (≈ 38.6 µg/mL) | 86% | – | 65 µM (≈ 25.1 µg/mL) | –
CC1(C(=O)NC2CCCCC2)CCC(=O)N1/N=C/c1ccc([N+](=O)[O-])o1 (stereo not given) | – | > 100 µM | 79 µM | ≥ 100 µM | 85% | > 100 µM | 90% | – | 70 µM (≈ 25.4 µg/mL) | –
CC1(C(=O)NC2CCCCC2)CN(S(C)(=O)=O)CC(=O)N1/N=C/c1ccc([N+](=O)[O-])o1 (stereo not given) | > 100 µM | > 100 µM | 35.7 µM | > 100 µM | – | > 100 µM | – | > 100 µM | 55 µM (≈ 25.1 µg/mL) | EC50 (Acinetobacter baumannii): > 100 µM; EC50 (Escherichia coli [10]): > 100 µM; MIC (Escherichia coli [10]): > 100 µM; EC50 (Enterococcus faecium): > 100 µM; EC50 (Pseudomonas aeruginosa [11]): > 100 µM; MIC (Pseudomonas aeruginosa [11]): > 100 µM; EC50 (Klebsiella pneumoniae): > 100 µM
NCC[C@H](O)C(=O)N[C@@H]1C[C@H](N)[C@@H](O[C@H]2O[C@H](CN)[C@@H](O)[C@H](O)[C@H]2O)[C@H](O)[C@H]1O[C@H]1O[C@H](CO)[C@@H](O)[C@H](N)[C@H]1O [AMIKACIN] | – | – | – | – | – | – | – | – | – | EC50 (Pseudomonas aeruginosa [11]): 3.8 µg/mL; MIC (Pseudomonas aeruginosa [11]): 4.5 µg/mL
O=C(O)c1cn(C2CC2)c2cc(N3CCNCC3)c(F)cc2c1=O [CIPROFLOXACIN] | 0.2 µg/mL | 8 µg/mL | – | – | – | – | – | 0.07 µg/mL | – | EC50 (Acinetobacter baumannii): 0.2 µg/mL; EC50 (Escherichia coli [10]): 0.01 µg/mL; EC50 (Enterococcus faecium): 2.29 µg/mL; EC50 (Klebsiella pneumoniae): 0.05 µg/mL
CC(=O)NC[C@H]1CN(c2ccc(N3CCOCC3)c(F)c2)C(=O)O1 [LINEZOLID] | – | – | 0.25 µg/mL | 0.62 µg/mL | – | – | – | – | – | –
